Measurements: ChEMBL document CHEMBL4819017 (Eur J Med Chem, 2021)

Legend:
[1] = Cmax in BALB/c mouse at 10 mg/kg, po measured for 8 hrs; type: ADME, organism-based; parameters: route oral, dose 10 mg/kg, time 8 hrs; conditions: in vivo
Method in brief: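 BALB/c mice dosed I.V. or P.O. at the stated dose; plasma levels followed for 8 h. Parameters from noncompartmental analysis: AUC (h.ng/ml), T1/2 (h), Cl (L/h/Kg), Vd (L/Kg), Cmax (ng/ml), Tmax (h).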

[2] = Inhibition of PI3K/mTOR in human U2OS cells assessed as inhibition of AKT1 phosphorylation at Ser473 residue by C-ELISA; type: cell-based
Method in brief: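 U2OS osteosarcoma cells grown in 0.1% FBS and serum-stimulated. Endogenous phospho-AKT1 Ser473 quantified by cell-based ELISA with chemiluminescent substrate. Signal plotted against inhibitor concentration and fitted to a sigmoid dose-response curve.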

[3] = Tmax in BALB/c mouse at 10 mg/kg, po measured for 8 hrs; type: ADME, organism-based; conditions: in vivo
Method in brief: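 Dosing in BALB-C mice intravenously or orally, with plasma sampled over 8 h. Parameters (AUC, T1/2, Cl, Vd, Cmax, Tmax) come from a noncompartmental model. Units: AUC h.ng/ml, Vd L/Kg, Cmax ng/ml, Tmax h.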

COc1ncc2cc1NS(=O)(=O)c1cccc(c1)C(=O)NCc1cncc(c1)-c1cnc3ccc-2cn13
Cmax [1]: 1570 ng/mL
EC50 [2]: 170 pM
Tmax [3]: 30 min
